High-throughput results (PubChem BioAssay)
An excerpt weighted towards active compounds, which were near 4.4% of everything screened.
NR3A LBD binder: modulators (binders) of human NR3A ligand-binding domain | NR3A LBD differential scanning fluorimetry, Tm shift; 0% = protein alone, 100% = glycine-bound protein | Tm shift relative to glycine control, % at 25 µM | 2.5% of 340,000 active | AID 1259313;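 active means melting temperature shift of at least 10% of the positive control shift, at one fixed dose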
SENP1 FRET inh: blocks the human SENP1 SUMO protease catalytic domain; 0.21% of 360,000 active; Q9P0U3; recombinant SENP1 catalytic domain, CyPet-SUMO1-YPet FRET cleavage; inhibition, % at 10 µM;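 active means inhibition at least 30% at 10 µM, raw YFP signal under a set limit, fluorescence ratio 0.5 to 1.5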;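 further: 0% = enzyme with DMSO and 100% = no enzyme wells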
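Test system: hSENP1 catalytic domain, recombinant; Amount: 20 pM final SENP1 enzyme; Medium: Tris pH 8 buffer plus EDTA, NaCl, BME, BSA, NP40, catalase; Schedule: 50 min enzyme reaction, room temperature, light-protected; Technique: FRET fluorescence in CFP and YFP emission channels; Controls: no-enzyme wells low, DMSO-plus-enzyme wells high control.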
EBI2 antag: EBI2 (human) antagonism | EBI2 beta-arrestin recruitment, luminescence, 7a,25-OHC stimulated | 0.81% of 360,000 active | inhibition, % at 5 µM; in the data active means inhibition above about 38%;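 further: enzyme fragment complementation signal reports receptor beta-arrestin coupling in cells; 0% = agonist plus DMSO wells and 100% = wells without agonist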
Target sequence (P32249 whole entry, looked up, the tested form may be a part): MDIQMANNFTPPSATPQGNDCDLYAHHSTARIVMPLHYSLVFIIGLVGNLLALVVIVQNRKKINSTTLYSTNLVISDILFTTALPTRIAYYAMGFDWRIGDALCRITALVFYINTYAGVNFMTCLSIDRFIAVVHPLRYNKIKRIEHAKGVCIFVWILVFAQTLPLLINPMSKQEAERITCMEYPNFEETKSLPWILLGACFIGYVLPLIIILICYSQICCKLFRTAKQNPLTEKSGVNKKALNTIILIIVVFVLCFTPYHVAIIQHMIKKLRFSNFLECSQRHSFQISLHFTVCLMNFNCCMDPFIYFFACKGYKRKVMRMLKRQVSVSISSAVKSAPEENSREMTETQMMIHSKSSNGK
MPTP inh: permeability transition pore inhibition; inhibition, % at 10 µM; AID 602449; 1.4% of 360,000 active; isolated mouse mitochondria, Ca2+ swelling absorbance, 30 min;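 active means inhibition of 50% or more, scaled per plate between neutral and stimulator controls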;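 further: 0% = DMSO wells given calcium and 100% = 1 mM EGTA wells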
An asterisk follows results filed as active; · = no result shown.

SMILES	NR3A LBD binder	SENP1 FRET inh	EBI2 antag	MPTP inh
CC1(C)CN(O)CCN1O	-0.5	-0.6	-13.9	-0.9
COc1ccc(/C=C/C(=O)Nc2ccc(C(N)=O)cc2)cc1OC	14.8*	-0.8	3.7	3.6
COc1cccc(NC(=O)C2CCN(S(=O)(=O)c3ccc4c(c3)N(C(C)=O)CCO4)CC2)c1	17.7*	1.4	12.8	-1.5
COc1ccccc1/C=N/NC(=O)c1cc2c(ccc3ccccc32)o1	-0.9	-0.8	7.9	0.3
O=c1c2ccccc2oc2cc(-c3ccc4cc[nH]c4c3)ccc12	-2.2	0.2	2.7	2.2
Cc1ccc(-c2n[nH]c(S(C)(=O)=O)c2C#N)cc1	23.1*	1.1	7.9	2.7
CCOc1ccc(NC(=O)CC2C(=O)N(C)C(=S)N2Cc2ccco2)cc1 (stereo unspecified)	17.4*	3.9	4.2	0.5
COc1nc(-c2cccc([N+](=O)[O-])c2)nc2ccccc12	2.0	-1.1	18.4	1.5
O=C(COC(=O)c1c(Cl)cccc1Cl)Nc1ccccc1Br	14.8*	1.8	10.5	0.2
COc1cccc(CN(C)C(=O)Cc2ccc(OC)c(S(=O)(=O)N3CCOCC3)c2)c1	-0.9	2.0	-13.7	-1.2
COc1ccc(S(=O)(=O)NCC2CCCN(C(=O)CSC)C2)cc1 (stereo unspecified)	-0.6	1.5	-1.5	-2.3
O=C(Nc1ccc(-c2csc(Nc3cccc(C(F)(F)F)c3)n2)cc1)c1cc([N+](=O)[O-])cc(C(F)(F)F)c1	21.4*	1.1	-37.3	3.3
Cc1cccnc1Nc1nc(-c2ccc(O)c(O)c2)cs1	27.8*	3.4	-0.3	7.5
COCCNCCCCOc1ccc(Br)cc1C	-0.7	2.5	-5.4	-0.4
O=C(Nc1ccncc1)c1cc2ccccc2cc1O	5.2	-14.3	-34.9	17.3
CC1CCN(C(=O)CN(c2ccccc2)S(=O)(=O)N(C)C)CC1	0.5	0.9	-4.8	0.2
N/C(=N\OC(=O)c1cccc(Br)c1)c1ccc(Br)cc1	23.1*	1.7	3.5	-0.6
Cc1cc(CNC(=O)C(C)n2nc(C)c([N+](=O)[O-])c2C)c2ccccc2n1 (stereo unspecified)	0.4	0.4	2.5	-0.3
CC(=O)Nc1ccc(S(=O)(=O)NCCC(=O)Nc2ccc(C)cn2)cc1	0.8	0.9	-3.5	-1.4
Cc1nc2ccc(NS(=O)(=O)c3ccc(F)c(F)c3F)cc2s1	-0.8	26.2	-6.2	1.2
Cc1ccc(C(=O)Nc2cccc(NC(=O)c3ccc(C)c([N+](=O)[O-])c3)n2)cc1[N+](=O)[O-]	14.4*	1.3	-19.6	8.1
Cc1ccc(-n2ccc(=O)c(C(=O)Nc3ccc(S(=O)(=O)N4CCOCC4)cc3)n2)cc1	11.9*	1.4	-2.0	-0.8
N/C(=N\OC(=O)c1cccc(Br)c1)c1ccc([N+](=O)[O-])cc1	13.7*	2.1	-6.6	2.3
O=C(COc1ccccc1Br)N1CCN(C(=O)c2ccco2)CC1	-0.9	1.3	9.8	-0.2
S=C1NCCNC(=S)NCCOCCOCCOCCN1	0.4	1.9	-7.6	-2.2
SMILES	NR3A LBD binder	SENP1 FRET inh	EBI2 antag	MPTP inh
O=C1c2cccc3c([N+](=O)[O-])ccc(c23)C(=O)N1c1ccc(Cl)cn1	-1.6	-21.8	44.2*	1.2
Cc1cccc(/C=N\NC(=O)c2sccc2-n2cccc2)c1	-11.0	2.3	-19.4	7.5
CCN(CC(=O)Nc1c(F)cccc1F)C(=O)COc1ccc2c(C)cc(=O)oc2c1	1.0	0.8	9.4	-1.7
O=C(N/N=C/c1c[nH]c2ccccc12)c1ccc2c(c1)OCCO2	10.9*	-0.7	7.2	0.6
C/C(=N\Nc1cc(C)nc(-c2ccccc2)n1)c1cccc([N+](=O)[O-])c1	17.2*	1.2	20.5	1.2
COc1ccc(CNC(=O)c2ccc(N3CCCC3=O)cc2)cc1	1.5	0.9	-0.4	-0.8
O=C(O)C1C2C=CC(C2)C1C(=O)OC1CC2CCC1C2 (stereo unspecified)	13.7*	2.8	-3.1	0.2
CC(C)(C)OC(=O)N[C@@H](C(=O)OC(C)(C)C)c1ccc2ccccc2c1	4.2	3.8	2.4	0.1
Cc1ccc(S(=O)(=O)c2c(C)nn(C(C)(C)C)c2OC(=O)C2CCCC2)cc1	10.2*	1.0	-4.7	-2.9
CC(=O)Nc1cccc(NC(=O)Nc2ccc(C)c(Cl)c2)c1	35.9*	0.2	5.4	2.8
